High-throughput results: PubChem BioAssay, several laboratories
SENP6 inh: SENP6 protease inhibition. Q9GZR1. Recombinant SENP6 catalytic domain, aminoluciferin luminescence. inhibition, % at 10 µM. actives 1.8% (n = 330,000). AID 2599;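 active = inhibition above about 50% at the single tested dose, limit read from the data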
SENP1 inh: blocks the human SENP1 SUMO protease catalytic domain. recombinant SENP1 catalytic domain, CyPet-SUMO1-YPet FRET cleavage. inhibition, % at 10 µM. actives 0.21% (n = 360,000);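 active = inhibition at least 30% at 10 µM, raw YFP signal under a set limit, fluorescence ratio 0.5 to 1.5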
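system = hSENP1 catalytic domain, recombinant | reagent = SFCypet-SUMO1-SFYpet substrate at 25 nM | doses = one dose per compound, 10 µM, 0.5% DMSO | incubation = enzyme reaction for 50 min at room temperature, dark | measured by = FRET, CFP and YFP emission | controls = no-enzyme low, enzyme-DMSO high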
SENP8 block-1: SENP8 protease inhibition | Q96LD8 | purified SENP8, Z-RLRGG-aminoluciferin cleavage, luminescence | inhibition, % at 10 µM | actives 1.2% (n = 330,000) | AID 2540; in the data active = inhibition above about 50%
Target sequence (Q96LD8 whole entry, looked up): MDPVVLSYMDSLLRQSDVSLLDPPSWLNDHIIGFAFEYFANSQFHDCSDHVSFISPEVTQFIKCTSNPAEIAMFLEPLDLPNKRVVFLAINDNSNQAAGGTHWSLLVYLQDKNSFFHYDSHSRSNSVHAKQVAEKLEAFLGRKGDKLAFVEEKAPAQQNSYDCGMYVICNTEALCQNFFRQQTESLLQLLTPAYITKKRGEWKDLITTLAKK
SENP8 block-2: inhibitors of human SENP8 protease | Q96LD8 | recombinant SENP8, Nedd8 substrate fluorescence | inhibition, % at 20 µM | actives 0.64% (n = 360,000) | AID 602440; in the data active = inhibition mostly above about 40%, no sharp cut-off; inactive = mostly below about 27%
Platelet DG rel: modulates dense granule release in human platelets. AID 1663. actives 0.22% (n = 300,000). human platelet-rich plasma, SFLLRN dense granule ATP release, luminescence. inhibition, %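 (compounds screened at 7.5 µM in platelet-rich plasma)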;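 active = mean replicate score, as percent of positive control, at or above 50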
SENP7 inh: blocks the human protease SENP7. inhibition, % at 5 µM. recombinant SENP7, Z-RLRGG-aminoluciferin luminescence, 40 min. actives 1.5% (n = 330,000);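 active = inhibition above about 50% at the single test dose, limit read from the data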
Target sequence (Q9BQF6 706-1050 limits assumed): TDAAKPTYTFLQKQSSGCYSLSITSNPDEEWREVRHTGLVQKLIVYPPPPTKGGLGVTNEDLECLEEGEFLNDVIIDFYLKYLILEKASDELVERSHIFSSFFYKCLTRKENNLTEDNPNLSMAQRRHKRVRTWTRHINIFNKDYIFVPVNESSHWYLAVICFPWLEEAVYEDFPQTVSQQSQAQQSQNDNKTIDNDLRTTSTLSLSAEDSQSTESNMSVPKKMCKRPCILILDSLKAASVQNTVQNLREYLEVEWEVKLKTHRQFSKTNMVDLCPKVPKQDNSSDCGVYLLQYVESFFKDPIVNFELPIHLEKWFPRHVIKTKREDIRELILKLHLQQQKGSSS
SENP8 inh conf: SENP8 (human) inhibition, single concentration confirmation; AID 624319; actives 15% (n = 1,400); shares compounds with SENP8 block-2; purified SENP8, Nedd8-AMC/pro-Nedd8 cleavage fluorescence, 30 min; inhibition, % at 25 µM; in the data active = inhibition mostly above about 39%, no sharp cut-off; inactive = mostly below about 34%
Of the large screens only hits and unclear results are named; the others gave an inactive call (follow-up assays come after a bar, where shown). In the library only some 2.6% were active in any assay of this set; here they are far more common.

O=C(CCS(=O)(=O)Cc1ccccc1)Nc1nncs1	none
Cc1cc(C)nc(N2N=C(C(C)(C)C)CC2=O)n1	SENP8 block-2 63 | SENP8 inh conf 76
O=C(O)c1cc(S(=O)(=O)N2CC=C(c3ccccc3)CC2)ccc1O	none (no result: Platelet DG rel)
O=C(NNc1ccc([N+](=O)[O-])cc1[N+](=O)[O-])C1C2CCCCC21 (stereo not given)	none
O=C(c1ccccc1C(=O)N1CCN(c2ccccc2)CC1)N1CCN(c2ccccc2)CC1	SENP8 block-2 49.2 | SENP8 inh conf inactive
O=[N+]([O-])c1cc(F)c2cccnc2c1O	SENP8 block-2 52 | SENP8 inh conf 93
Cc1ccccc1Nc1nc(-c2sc(NC(=O)c3ccc([N+](=O)[O-])cc3)nc2C)cs1	none (no result: SENP1 inh, SENP8 block-2)
O=C(N/N=C/c1ccncc1)c1cccc(S(=O)(=O)N2CCCC2)c1	none (no result: Platelet DG rel)
CC1CC(=O)Nc2cc([N+](=O)[O-])ccc2N1 (stereo not given)	SENP8 block-2 44 | SENP8 inh conf inactive
CC(C)c1ccc(NC(=O)CCNS(=O)(=O)c2ccc3[nH]c(=O)oc3c2)cc1	none
O=C(NC1CC1)C1CCN(Cc2cnn(-c3ccccc3)c2-n2cccc2)CC1	none
COc1ccc(C(=O)NCc2nnc(SCC(=O)N3CCC(C)CC3)o2)cc1	none
CCCCNC(=O)C1CCN(Cc2ccccn2)CC1	none
C=CCC(C(=O)OC)(C(=O)OC)c1ccc(C(F)(F)F)cc1[N+](=O)[O-]	none
N#Cc1ccccc1NC(=O)COC(=O)COc1ccccc1[N+](=O)[O-]	none
Cc1cc(Cl)ccc1NNC(N)=S	SENP8 block-2 60.7 | SENP8 inh conf inactive
COC(=O)N/N=C1/C/C(=N\NC(=O)OC)c2ccccc21	SENP8 block-2 80.7 | SENP8 inh conf 96.2
CC1CCC2C(=O)N(c3ccc(NC4CCN(Cc5ccccc5)CC4)c([N+](=O)[O-])c3)C(=O)C2C1 (stereo not given)	SENP8 block-2 47 | SENP8 inh conf inactive
CCOc1ccc(C=NNc2ccc(S(=O)(=O)Nc3ccccc3C(=O)O)cc2[N+](=O)[O-])cc1	SENP8 block-2 49 (no result: Platelet DG rel) | SENP8 inh conf inactive
Cc1nn(Cc2nnc(SCC(=O)Nc3ccc(Cl)cc3)n2C)c(C)c1[N+](=O)[O-]	none
COc1ccc(/C=C/C(=O)N(C)C2(C)CCS(=O)(=O)C2)cc1 (stereo not given)	none
O=C(O)C1CCN(c2c([N+](=O)[O-])cc(C(F)(F)F)cc2[N+](=O)[O-])CC1	none
C=CCN1C=CC(=C/C=C(/C#N)C(=O)OCC)C=C1	SENP8 block-2 61 | SENP8 inh conf inactive
CCOC(=O)N1CCN(C(C(=O)NC2CCCC2)c2ccco2)CC1 (stereo not given)	none (no result: SENP6 inh, SENP8 block-1, Platelet DG rel, SENP7 inh)
c1ccc(Sc2ccccn2)cc1	SENP8 block-2 40 | SENP8 inh conf inactive
Fc1ccccc1-c1nc(-c2cnccc2C(F)(F)F)no1	none
CC1=Nc2ncnn2C(c2ccccc2)/C1=N\O (stereo not given)	none
CC1=NC(=O)C(N=Nc2cccc(C(=O)O)c2)N1c1ccccc1 (stereo not given)	none
C=CC[C@]12C[C@@H](OC)C(=O)C=C1O[C@@H](c1ccc(OC)c(OC)c1)[C@H]2C	SENP8 block-2 42 | SENP8 inh conf inactive
Cc1ccc(SCc2nnc(NC(=O)c3ccccc3)s2)cc1	SENP8 block-2 40 | SENP8 inh conf inactive
CC1=NCCN1CCNC(=O)Nc1ccc(F)cc1	SENP8 block-2 41 | SENP8 inh conf inactive
COC(=O)c1[nH]cnc1C(=O)c1ccccc1	SENP8 block-2 54.0 | SENP8 inh conf inactive
O=[N+]([O-])c1ccc(N2CCOCC2)cc1NCc1ccccc1	SENP8 block-2 42 (no result: Platelet DG rel) | SENP8 inh conf inactive
CCCCC(=O)N1CCN(c2nc3ccc(OCC)cc3s2)CC1	none
CCC1(c2ccccc2)NC(=O)N(CC(=O)Nc2ccccc2C(=O)NC2CC2)C1=O (stereo not given)	none
Cn1c2ccccc2c(=O)c2ccc(C#Cc3ccccn3)cc21	none (no result: SENP1 inh, SENP8 block-2)
CCN(CC)C(c1ccc(F)cc1)c1nnnn1CC1CCCO1 (stereo not given)	SENP8 block-2 45 | SENP8 inh conf inactive
COc1cc(/C=N/N2CCOCC2)ccc1OCc1ccc(Cl)cc1	SENP8 block-2 42 | SENP8 inh conf inactive
COc1ccc(N/C=C/C(=O)c2ccc(C)cc2)c([N+](=O)[O-])c1	SENP8 block-2 44 | SENP8 inh conf inactive
CCCCn1c(N)c(N(Cc2ccccc2OC)C(=O)c2ccc([N+](=O)[O-])s2)c(=O)[nH]c1=O	none
CCc1cc([N+](=O)[O-])cc(CC)c1N	SENP8 block-2 45 | SENP8 inh conf inactive
CC(C)(C)Nc1nc(N2CCCC2)nc(N2CCCC2)n1	SENP8 block-2 44 | SENP8 inh conf inactive
CC(=O)/C(=N/Nc1ccccc1[N+](=O)[O-])N1CCCc2ccccc21	SENP8 block-2 41 | SENP8 inh conf inactive
Cc1ccccc1CN1C(=O)c2ccccc2C1c1nnnn1C(C)C (stereo not given)	none (no result: SENP6 inh, SENP8 block-1, Platelet DG rel, SENP7 inh)
O=C(O)CCCCNS(=O)(=O)c1ccc(Cl)c(C(F)(F)F)c1	SENP8 block-2 42 | SENP8 inh conf inactive
O=C(c1cc([N+](=O)[O-])cc([N+](=O)[O-])c1)N1CCN(Cc2ccc3c(c2)OCO3)CC1	SENP8 block-2 50 | SENP8 inh conf inactive
Cc1ccc(Nc2cc(C)c(O)c(C)c2)cc1	SENP8 block-2 48 | SENP8 inh conf 67
Cc1nn(Cc2ccc(Cl)cc2Cl)c(C)c1NC(=O)Cn1nc([N+](=O)[O-])c(Cl)c1C	SENP8 block-2 54 | SENP8 inh conf inactive
Cc1ccc(S(=O)(=O)NC(=NC2CCCCC2)c2ccccc2)cc1	none
CCN(Cc1ccccc1)C(=O)c1ccc(CS(=O)c2ccccc2C)o1 (stereo not given)	none
CCN1CCN(c2nc(N)c([N+](=O)[O-])c(Nc3cccc(C)c3)n2)CC1	none
CC(C)n1c(C(F)(F)F)nc2cc(C(=O)N3CCCCC3)ccc21	none
CCCOc1ccc(F)cc1-c1cc(C(=O)NC(C)C)[nH]n1	none (no result: SENP6 inh, SENP8 block-1, Platelet DG rel, SENP7 inh)
